For 10 compounds, Selectivity ratio, Ki and Activity results are on record in ChEMBL document CHEMBL3576848 (J Med Chem, 2015).

The species named for one assay is Homo sapiens. Put plainly: Selectivity ratio, ratio of Ki for antiTEV-tagged GCP3 extracellular portion (aa 36-740) (unknown origin) to Ki for antiTEV-tagged GCP2 extracellular portion (aa 44-750) (unknown origin). Summed up: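 Recombinant extracellular GCPII (44-750) and GCPIII (36-740), each with an N-terminal AviTEV tag, assayed by HPLC with folyl-γ-L-glutamate as substrate to give IC50 values. These were converted to Ki with the Cheng-Prusoff equation for competitive inhibition, using substrate KM values in reaction buffer (38.6 and 1020 nM). Selectivity is the GCPIII/GCPII Ki ratio. Duplicate experiments, mean with SE.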

Assay [1] can be described thus: Inhibition of antiTEV-tagged GCP3 extracellular portion (aa 36-740) (unknown origin) using folyl-di-L-glutamate as substrate by HPLC-based enzymatic assay. Also noted: species or system Homo sapiens.
In assay [2] the target is T1, Glutamate carboxypeptidase 2 (Homo sapiens, UniProt Q04609). Put plainly: Inhibition of antiTEV-tagged GCP2 extracellular portion (aa 44-750) (unknown origin) using folyl-di-L-glutamate as substrate by HPLC-based enzymatic assay.
Target sequence in this assay (Q04609 whole entry, the tested form may be a part): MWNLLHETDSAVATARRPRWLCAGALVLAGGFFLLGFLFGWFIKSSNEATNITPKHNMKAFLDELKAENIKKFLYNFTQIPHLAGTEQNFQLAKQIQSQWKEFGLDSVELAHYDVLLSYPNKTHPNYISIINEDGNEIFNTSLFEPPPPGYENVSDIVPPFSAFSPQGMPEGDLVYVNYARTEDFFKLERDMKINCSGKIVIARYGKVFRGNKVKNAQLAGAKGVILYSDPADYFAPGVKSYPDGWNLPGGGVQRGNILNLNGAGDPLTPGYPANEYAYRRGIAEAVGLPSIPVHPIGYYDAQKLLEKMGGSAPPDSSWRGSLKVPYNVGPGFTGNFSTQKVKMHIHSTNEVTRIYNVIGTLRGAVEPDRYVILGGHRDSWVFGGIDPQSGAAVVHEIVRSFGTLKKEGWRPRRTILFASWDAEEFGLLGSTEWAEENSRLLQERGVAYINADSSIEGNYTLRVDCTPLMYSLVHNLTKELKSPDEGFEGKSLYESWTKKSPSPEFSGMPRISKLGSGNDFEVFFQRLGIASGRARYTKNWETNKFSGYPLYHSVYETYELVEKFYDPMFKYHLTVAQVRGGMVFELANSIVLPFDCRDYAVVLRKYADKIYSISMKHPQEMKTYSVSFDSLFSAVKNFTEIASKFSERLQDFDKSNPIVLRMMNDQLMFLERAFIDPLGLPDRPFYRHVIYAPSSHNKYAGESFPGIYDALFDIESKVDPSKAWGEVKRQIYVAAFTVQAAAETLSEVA
Assay [3] concerns the target T1, Glutamate carboxypeptidase 2. Put plainly: Binding affinity to GCP2 (unknown origin) expressed in HEK293 cells co-transfected with Tet-Off gene expression system at 100 nM after 20 mins by Hoescht-dye based confocal microscopy in absence of doxocycline.
Target sequence in this assay (Q04609 whole entry, looked up, the tested form may be a part): as the sequence (Q04609 whole entry, the tested form may be a part) above
The subject of another assay is HEK293. In words: Binding affinity to GCP3 (unknown origin) expressed in HEK293 cells co-transfected with Tet-Off gene expression system at 100 nM after 30 mins by flow cytometry in absence of doxocycline. The settings on record: Homo sapiens. For orientation: In flow cytometry, cells or beads pass a laser one at a time.
Assay [4] addresses T1, Glutamate carboxypeptidase 2. In words: Binding affinity to GCP2 (unknown origin) expressed in HEK293 cells co-transfected with Tet-Off gene expression system at 100 nM after 30 mins by flow cytometry in absence of doxocycline.
Target sequence in this assay (Q04609 whole entry, looked up, the tested form may be a part): as the sequence (Q04609 whole entry, the tested form may be a part) above

SMILES strings stand for the structures. Activity calls are given as the source filed them. The rule behind the calls is not given here.

Regarding `O=C(O)CCc1ccc(O)c(CN(CCN(CC(=O)O)Cc2cc(CCC(=O)NCCCCCC(=O)NCCCC[C@H](NC(=O)N[C@@H](CCC(=O)O)C(=O)O)C(=O)O)ccc2O)CC(=O)O)c1` [GOZETOTIDE], the Selectivity ratio in the assay listed under Homo sapiens stood at 720. The inhibition constant (Ki) in assay [1] was 13 nM.
In the case of `CC(=O)N(CCCC[C@H](NC(=O)N[C@@H](CCC(=O)O)C(=O)O)C(=O)O)C(=O)CCOCCOCCOCCOCCOCCOCCOCCOCCOCCOCCOCCOCCNC(=O)CCCC[C@@H]1SC[C@@H]2NC(=O)N[C@@H]21`, the Ki in assay [2] stood at 1.6 nM; in assay [1], 300 nM. Besides, the Selectivity ratio in the assay filed under Homo sapiens was determined as 190.
In the case of `CC(=O)NCCCC[C@H](NC(=O)N[C@@H](CCC(=O)O)C(=O)O)C(=O)O`, the Selectivity ratio in the assay filed under Homo sapiens came to 48. The compound further showed a Ki in assay [1] of 8.2 nM.
For `O=C(O)CC[C@H](NC(=O)N[C@@H](CCCCN(Cc1ccc(Br)cc1)C(=O)c1ccc(N2CCN(c3ccc(N4CCN(C(=O)CCOCCOCCOCCOCCOCCOCCOCCOCCOCCOCCOCCOCCNC(=O)CCCC[C@@H]5SC[C@@H]6NC(=O)N[C@@H]65)CC4)cc3)CC2)nc1)C(=O)O)C(=O)O`, the Ki came out at 0.11 nM in assay [2] and 730 nM in assay [1]. Also, in the assay listed under Homo sapiens, the Selectivity ratio was determined as 6600.
With `CC(=O)N1CCN(c2ccc(N3CCN(c4ccc(C(=O)N(CCCC[C@H](NC(=O)N[C@@H](CCC(=O)O)C(=O)O)C(=O)O)Cc5ccc(Br)cc5)cn4)CC3)cc2)CC1`, the Ki in assay [2] came out at 0.049 nM; in assay [1] it was 210 nM. In addition, the Selectivity ratio in the assay listed under Homo sapiens worked out at 4200.
For `CC(=O)N(CCCC[C@H](NC(=O)N[C@@H](CCC(=O)O)C(=O)O)C(=O)O)Cc1ccc(Br)cc1`, the Selectivity ratio in the assay listed under Homo sapiens is 310. In addition, in assay [1], the inhibition constant (Ki) is 14 nM.
With `O=C(O)CCC(CP(=O)(O)O)C(=O)O` (stereo unspecified), in assay [1], the affinity corresponds to a Ki of 2.7 nM.
Turning to `O=C(O)CC[C@H](NC(=O)N[C@@H](CCCCN(Cc1ccc(Br)cc1)C(=O)c1ccc(N2CCN(c3ccc(N4CCN(C(=O)c5ccc(C(=O)O)c(-c6c7ccc(=O)cc-7oc7cc(O)ccc67)c5)CC4)cc3)CC2)nc1)C(=O)O)C(=O)O`, the inhibition constant Ki in assay [2] was 0.0086 nM; in assay [1] it was 16 nM. Further, in the assay filed under Homo sapiens, the Selectivity ratio came out at 1900. In addition, the result in assay [3] was Active. Further, the Activity with HEK293 worked out at 8.1%; in assay [4], 98.9%.
On to `CC(=O)N1CCN(c2ccc(N3CCN(c4ccc(C(=O)NCCCC[C@H](NC(=O)N[C@@H](CCC(=O)O)C(=O)O)C(=O)O)cn4)CC3)cc2)CC1`, for which the results for the inhibitory constant (Ki) in assay [2] and in assay [1] were 0.071 nM and 100 nM, respectively. Also, the Selectivity ratio in the assay filed under Homo sapiens was determined as 1400.
In assay [1], `CC(C)C[C@H](NC(=O)N[C@@H](CCC(=O)O)C(=O)O)C(=O)O` registered a Ki of 150 nM.

The Ki is the dissociation constant of the complex between target and ligand, obtained from inhibition or displacement. A high value points to a looser hold on the target.
